Screening data as filed in PubChem.
A selection: hits, their analogues and other compounds. The true share with any hit is near 2.5%.
DENV2 CPE: inhibitors of DENV2 cytopathic effect, primary screen, cell-based, plate reader, single concentration; DENV2-infected cells, cytopathic effect rescue; CPE inhibition, % at 9.99 µM; 350,000 compounds, 1.7% hits; AID 651640, 2012; in the data active means CPE inhibition above about 20%, passing the limit was not always enough; tested in BHK-21 cells;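 further: 0% = median of neutral control wells and 100% = median of positive control wells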
ERAP1 HTS inh: human ERAP1 aminopeptidase inhibitors, primary screen, biochemical, single point, plate reader; recombinant ERAP1, Leu-AMC fluorescence, 60 min; inhibition, % at 10.7 µM; 340,000 compounds, 0.15% hits; AID 652197, 2013;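 active means mean replicate inhibition of at least 30%, or all replicates individually reaching that 30% level; inactive means mean below 30% and not every replicate reaching it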;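 further: 0% = neutral control wells and 100% = L-leucinethiol positive control wells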
SIRT5 inh: SIRT5 desuccinylase inhibitors, primary screen, biochemical, fluorescence imaging, single point, set 5 | Purified SirT5, succinyl-peptide AMC, trypsin-coupled fluorescence | inhibition, % at 15 µM | 330,000 compounds, 1.1% hits; in the data active means inhibition above about 15%
Target sequence (Q9NXA8 whole entry, looked up): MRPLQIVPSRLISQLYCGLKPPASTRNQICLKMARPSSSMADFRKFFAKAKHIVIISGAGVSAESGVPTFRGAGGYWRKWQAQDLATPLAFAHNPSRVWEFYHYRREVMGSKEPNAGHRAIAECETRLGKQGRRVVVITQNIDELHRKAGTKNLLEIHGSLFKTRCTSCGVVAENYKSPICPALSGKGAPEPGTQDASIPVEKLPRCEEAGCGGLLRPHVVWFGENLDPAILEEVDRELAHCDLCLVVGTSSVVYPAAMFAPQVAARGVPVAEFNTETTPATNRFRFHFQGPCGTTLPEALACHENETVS
E-selectin induc: E-selectin induction in HUVECs, primary screen, imaging, HUVEC, immunofluorescence imaging, single point; P16581; normalized: neutral wells 0, TNF-alpha wells 100; activation, % at 7.58 µM; 260,000 compounds, 0.37% hits; AID 686992, 2013;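 active means mean E-selectin-positive cell signal at least 10% of the positive control, reached in at least 60% of replicates, without over 20% cell loss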
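material = human umbilical vein endothelial cells (HUVEC), E-selectin induction | quantity = 3,000 cells/well | medium = EGM-2 growth medium on 0.1% gelatin-coated wells | technique = immunofluorescence imaging | read-out basis = % PE-positive cells | control set = TNF-alpha positive control, DMSO neutral control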
PglD inh: C. jejuni PglD acetyltransferase inhibitors, primary screen, biochemical, DTNB colorimetric, single point; UDP-N-acetylbacillosamine N-acetyltransferase PglD (Campylobacter jejuni); purified PglD enzyme, DTNB colorimetric CoA detection; inhibition, % at 12.5 µM; 360,000 compounds, 0.098% hits; AID 602405, 2012; in the data active means inhibition above about 16%, passing the limit was not always enough
* = called active by the depositor; ? = inconclusive; / = no result shown; ! = not active in a repeat.

SMILES | DENV2 CPE | ERAP1 HTS inh | SIRT5 inh | E-selectin induc | PglD inh
C[C@@H]1CN([C@H](C)CO)C(=O)Cc2cc(NC(=O)CCC(F)(F)F)ccc2O[C@H]1CN(C)Cc1ccc2c(c1)OCO2 | 45* | -2 | 4 | -3 | 10
Cc1[nH]c2ccccc2c1/C=N/NC(=O)c1cccc([N+](=O)[O-])c1 | 1 | 0 | 0 | 57* | /
CC(C)Oc1cc(F)ccc1-c1cc(C(=O)NCCCn2ccnc2)[nH]n1 | 4 | 9 | -2 | 1 | -3
CO[C@@H]1CN(C)C(=O)c2ccc(NC(=O)Nc3cccc(F)c3)cc2OC[C@@H](C)N(C(=O)Nc2c(C)noc2C)C[C@H]1C | 63* | 2 | / | 0 | 2
Cc1cc(OCc2cccc(S(=O)(=O)N3CCOCC3)c2)ccc1Cl | -4 | 0 | -1 | / | -3
COc1cccc(CNC(=O)C[C@H]2CC[C@H]3[C@H](COc4ccc(NS(=O)(=O)c5ccccc5F)cc4C(=O)N3C)O2)c1 | 0 | 1 | 20* | 0 | -1
CCOC(=O)CC(NC(=O)c1ccco1)c1ccccc1Cl (stereo unspecified) | / | / | / | / | -3
C[C@H]1CN([C@@H](C)CO)C(=O)c2cc(C#CC(C)(C)O)cnc2O[C@H]1CN(C)Cc1cncnc1 | 33* | 2 | 4 | 0 | 0
CN(c1ccc(O)cc1)c1nc(O)c(C2=c3ccccc3=NC2=O)s1 | -4 | / | 20* | 0 | /
C/C(=N\NC(=O)CC#N)c1cc2ccc(O)cc2oc1=O | -9 | 80* | -38 | 1 | -4
COc1ccccc1NC(=O)N[C@H]1CC[C@H](CCNS(=O)(=O)c2ccc(C)cc2)O[C@H]1CO | 22* | 0 | 0 | 1 | /
COC(=O)c1ccccc1NC(=O)CCCn1nc(C)c2c(C)n(-c3ccccc3)nc2c1=O | -2 | -2 | -3 | -1 | 4
N#C[C@H]1[C@@H](c2ccccc2C2=CCCCC2)[C@H](CO)N1C(=O)CN1CCOCC1 | 43* | 1 | -1 | 0 | /
F[B-](F)(F)c1cnc2ccccc2c1 | 26* | -3 | 1 | / | -4
COc1ccc(C2CC(c3cccs3)=NN2C(=O)CN2CCCCC2)cc1 (stereo unspecified) | 1 | -9 | 33* | / | /
CCCCCCN1C[C@@H](n2cc(C3CC3)nn2)[C@H](O)C[C@@H]1c1ccc(OC)cc1 | -3 | 1 | 23* | 0 | 3
CC(=O)Nc1nnc(S(N)(=O)=O)s1 | 12 | 1 | -5 | 0 | 0
N#Cc1ccc(C(=O)OCC(=O)N2CCN(C(=O)c3ccco3)CC2)cc1 | 1 | -2 | 23* | 1 | -2
CCC(=O)Nc1ccc2c(c1)C(=O)N(C)C[C@@H](OC)[C@H](C)CN(C(=O)COC)[C@@H](C)CO2 | 21* | 0 | / | 0 | 1
CC1CC(OCC(O)C[N+]2(C)CCOCC2)CC(C)(C)C1 (stereo unspecified) | -3 | 109* | -2 | 0 | /
O=C(C[C@H]1C=C[C@H](NC(=O)Nc2ccc(C(F)(F)F)cc2)[C@@H](CO)O1)NCc1cccc(F)c1 | -1 | 0 | -2 | -1 | -4
COc1ccc(CCNC(=O)CCCCC(=O)NCCc2ccc(OC)cc2)cc1 | -2 | 1 | -3 | / | -8
COc1ccc(NC(=O)C(c2ccncc2)n2c(=O)c(-c3ccccc3)nc3ccccc32)cc1 (stereo unspecified) | 17 | 15 | -9 | 0 | /
Cc1ccc(S(=O)(=O)Nc2ccc3c(c2)C(=O)N([C@@H](C)CO)C[C@H](C)[C@H](CN(C)C(=O)Nc2ccc(C(F)(F)F)cc2)OCCCC[C@H](C)O3)cc1 | -4 | 0 | / | 0 | /
C[C@H](CO)N1C[C@H](C)[C@H](CN(C)Cc2ccccc2)OCc2ccccc2-c2ccccc2C1=O | -9 | -3 | 4 | 0 | 1
SMILES | DENV2 CPE | ERAP1 HTS inh | SIRT5 inh | E-selectin induc | PglD inh
COc1ccccc1N1CCN(C(=O)c2ccco2)CC1 | ? | -3 | -4 | 35* | 1
CC1CCN(C(=O)CNC(=O)CNC(=O)Cc2ccccc2)CC1 | 3 | 2 | -2 | / | 2
N#C[C@H]1[C@H](c2ccc(-c3ccccc3)cc2)[C@H](CO)N1C(=O)Cc1ccccc1 | ? | 3 | 15* | 0 | 1
C[C@@H]1CN([C@H](C)CO)S(=O)(=O)c2ccc(-c3cccnc3)cc2O[C@H]1CN(C)C(=O)C1CC1 | / | / | / | 1 | /
OC(COC(c1ccc(Cl)cc1)c1ccc(Cl)cc1)CN1CCN(c2ccccn2)CC1 (stereo unspecified) | 45* | 3 | -3 | / | /
C/C(=N\Nc1ccc(Cl)c(C(=O)O)c1)c1cccs1 | 8 | -17 | 5 | / | -3
O=C(/C=C/c1cccs1)NC(=S)Nc1ccc(S(=O)(=O)Nc2ccccc2C(F)(F)F)cc1 | 1 | 2 | 0 | 0 | -2
COC(=O)c1ccc(CN2C(=O)[C@]3(OCCC=C[C@H]3C)c3ccccc32)cc1 | -2 | 3 | 0 | ? | /
O=C(CSc1nc(=O)[nH]c2c1CCCC2)Nc1ccc(F)cc1F | 41* | -3 | -2 | / | -5
COc1ccc(S(=O)(=O)N(C)C[C@H]2OCCCC[C@H](C)Oc3ccc(NS(=O)(=O)c4ccc(F)cc4)cc3C(=O)N([C@H](C)CO)C[C@H]2C)cc1 | -2 | -1 | 23* | 1 | -2
O=C(COc1ccccc1)Nc1ncn[nH]1 | 8 | / | 30* | 0 | -1
O=c1oc2ccccc2c(Nc2cc3ccccc3cc2O)c1[N+](=O)[O-] | 16 | 4 | 6 | / | /
CCNC(=O)C[C@@H]1CC[C@@H]2[C@H](COc3ccc(NC(=O)c4cscn4)cc3C(=O)N2C)O1 | 24* | 1 | -1 | 0 | 1
Cc1ccc(NC(=O)COC(=O)CCn2c(C)csc2=O)cc1S(=O)(=O)N1CCOCC1 | -7 | -3 | 1 | 0 | -1
OC[C@H]1[C@H](c2ccc(Br)cc2)[C@@H]2CN(Cc3cncnc3)CCCCN12 | ? | -1 | -1 | 0 | -5
Cc1ccccc1-c1ccc2c(c1)O[C@H](CN(C)C(=O)Nc1ccc(F)cc1)[C@@H](C)CN([C@@H](C)CO)S2(=O)=O | / | / | / | 0 | /
COC(=O)c1ccc(NC(=O)CSc2nnc(COc3c(C)cccc3C)o2)cc1 | / | / | / | / | 3
CCC(=O)N1[C@H](CO)[C@H](c2ccc(-c3ccccc3)cc2)[C@H]1CN(CC)C(C)=O | 6 | -1 | 30* | 0 | 0
COc1ccc(NC(=O)N(C)C[C@@H]2OCc3cnnn3CCCC(=O)N([C@@H](C)CO)C[C@@H]2C)cc1 | 24*! | 0 | -2 | -3 | -1
